Key:
HeLa [1] = assay: Cytotoxic activity in human HeLa cells by sulforhodamine B assay; type: functional
Procedure, shortened: (§1)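 Cell lines grown in D-MEM with 10% (v/v) FBS, 100 U/mL penicillin G and 100 μg/mL streptomycin at 37 °C, 5% CO2, 95% humidity. Cytotoxicity was measured by the Skehan method. CC50 was taken as the concentration that reduces cell growth by 50%. Docetaxel served as positive control, and each test was run in triplicate.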

SiHa [2] = assay: Cytotoxic activity in human SiHa cells by sulforhodamine B assay; type: functional; procedure, shortened: as §1
MCF7 [3] = assay: Cytotoxic activity in human MCF7 cells by sulforhodamine B assay; type: functional; procedure, shortened: as §1
MDA-MB-231 [4] = assay: Cytotoxic activity in human MDA-MB-231 cells by sulforhodamine B assay; type: functional; procedure, shortened: as §1
DU-145 [5] = assay: Cytotoxic activity in human DU145 cells by sulforhodamine B assay; type: functional; procedure, shortened: as §1
KB [6] = assay: Cytotoxic activity in human KB cells by sulforhodamine B assay; type: functional; procedure, shortened: as §1
HEp-2 [7] = assay: Cytotoxic activity in human Hep2 cells by sulforhodamine B assay; type: functional; procedure, shortened: as §1
[8] = Cytotoxic activity in African green monkey Vero cells by sulforhodamine B assay; type: cell-based; details: chlorocebus sabaeus
Procedure, shortened: (§2)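 Cells grown in D-MEM with 10% (v/v) FBS, 100 U/mL penicillin G and 100 μg/mL streptomycin, at 37 °C under 5% CO2 and 95% humidity. Cytotoxic and antiproliferative effects were measured by the sulforhodamine B method of Skehan et al. CC50 (cytotoxic) or IC50 (antiproliferative) is the concentration giving 50% growth reduction. Docetaxel was the positive control. Triplicate tests.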

[9] = Cytotoxic activity in HEK293 cells by sulforhodamine B assay; type: cell-based; details: human; procedure, shortened: as §2
[10] = Selectivity index, ratio of cytotoxic CC50 for African green monkey Vero cells to cytotoxic CC50 for human MCF7 cells; type: toxicity; details: Vero cells versus MCF7 cells, read-out: Selectivity Index
Procedure, shortened: (§3)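 Selectivity index for harmfulness to normal cells: the normal-cell (Vero or HEK293) CC50 or IC50 over the cancer-cell value from the same assay type. Each value is from sulforhodamine B growth-reduction tests done in triplicate in D-MEM/10% FBS at 37 °C, 5% CO2.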

[11] = Selectivity index, ratio of cytotoxic CC50 for African green monkey Vero cells to cytotoxic CC50 for human KB cells; type: toxicity; details: Vero cells versus KB cells, read-out: Selectivity Index; procedure, shortened: as §3
[12] = Selectivity index, ratio of cytotoxic CC50 for African green monkey Vero cells to cytotoxic CC50 for human Hep2 cells; type: toxicity; details: Vero cells versus Hep2 cells, read-out: Selectivity Index
HeLa [13] = assay: Antiproliferative activity in human HeLa cells by sulforhodamine B assay; type: functional, cell-based; procedure, shortened: as §2
SiHa [14] = assay: Antiproliferative activity in human SiHa cells by sulforhodamine B assay; type: functional, cell-based; procedure, shortened: as §2
MCF7 [15] = assay: Antiproliferative activity in human MCF7 cells by sulforhodamine B assay; type: functional, cell-based; procedure, shortened: as §2
MDA-MB-231 [16] = assay: Antiproliferative activity in human MDA-MB-231 cells by sulforhodamine B assay; type: functional, cell-based; procedure, shortened: as §2
DU-145 [17] = assay: Antiproliferative activity in human DU145 cells by sulforhodamine B assay; type: functional, cell-based; procedure, shortened: as §2
KB [18] = assay: Antiproliferative activity in human KB cells by sulforhodamine B assay; type: functional, cell-based; procedure, shortened: as §2
HEp-2 [19] = assay: Antiproliferative activity in human Hep2 cells by sulforhodamine B assay; type: functional, cell-based; procedure, shortened: as §2
Vero = assay: Antiproliferative activity in African green monkey Vero cells by sulforhodamine B assay; type: cell-based; details: Chlorocebus sabaeus; procedure, shortened: as §2
HEK293 = assay: Antiproliferative activity in HEK293 cells by sulforhodamine B assay; type: cell-based; details: Homo sapiens; procedure, shortened: as §2
[20] = Selectivity index, ratio of antiproliferative IC50 for African green monkey Vero cells to antiproliferative IC50 for human SiHa cells; type: toxicity; details: Vero cells versus SiHa cells, read-out: Ratio IC50; procedure, shortened: as §3
[21] = Selectivity index, ratio of antiproliferative IC50 for African green monkey Vero cells to antiproliferative IC50 for human KB cells; type: toxicity; details: Vero cells versus KB cells, read-out: Ratio IC50; procedure, shortened: as §3
[22] = Selectivity index, ratio of cytotoxic CC50 for African green monkey Vero cells to cytotoxic CC50 for human SiHa cells; type: toxicity; details: Vero cells versus SiHa cells, read-out: Selectivity Index; procedure, shortened: as §3
[23] = Selectivity index, ratio of cytotoxic CC50 for African green monkey Vero cells to cytotoxic CC50 for human MDA-MB-231 cells; type: toxicity; details: Vero cells versus MDA-MB-231 cells, read-out: Selectivity Index; procedure, shortened: as §3
[24] = Selectivity index, ratio of cytotoxic CC50 for African green monkey Vero cells to cytotoxic CC50 for human DU145 cells; type: toxicity; details: Vero cells versus DU145 cells, read-out: Selectivity Index; procedure, shortened: as §3
[25] = Selectivity index, ratio of antiproliferative IC50 for African green monkey Vero cells to antiproliferative IC50 for human MCF7 cells; type: toxicity; details: Vero cells versus MCF7 cells, read-out: Ratio IC50; procedure, shortened: as §3
[26] = Selectivity index, ratio of antiproliferative IC50 for African green monkey Vero cells to antiproliferative IC50 for human Hep2 cells; type: toxicity; details: Vero cells versus Hep2 cells, read-out: Ratio IC50; procedure, shortened: as §3
[27] = Selectivity index, ratio of cytotoxic CC50 for African green monkey Vero cells to cytotoxic CC50 for human HeLa cells; type: toxicity; details: Vero cells versus HeLa cells, read-out: Selectivity Index; procedure, shortened: as §3
[28] = Selectivity index, ratio of antiproliferative IC50 for African green monkey Vero cells to antiproliferative IC50 for human HeLa cells; type: toxicity; details: Vero cells versus HeLa cells, read-out: Ratio IC50; procedure, shortened: as §3

Compound | CC50 (HeLa [1]) | CC50 (SiHa [2]) | CC50 (MCF7 [3]) | CC50 (MDA-MB-231 [4]) | CC50 (DU-145 [5]) | CC50 (KB [6]) | CC50 (HEp-2 [7]) | CC50 [8] | CC50 [9] | selectivity ratio [10] | IC50 (HeLa [13]) | IC50 (SiHa [14]) | IC50 (MCF7 [15]) | IC50 (MDA-MB-231 [16]) | IC50 (DU-145 [17]) | IC50 (KB [18]) | IC50 (HEp-2 [19]) | IC50 (Vero) | IC50 (HEK293) | selectivity ratio [20] | further results
C=C(C)[C@@H]1CC[C@]2(C(=O)O)CC[C@]3(C)[C@H](CC[C@@H]4[C@@]5(C)CC[C@H]6OC(C)(C)OC[C@]6(C)[C@@H]5CC[C@]43C)[C@@H]12 | > 500 µM | > 500 µM | 84.6 µM | > 500 µM | > 500 µM | 10.2 µM | 32.4 µM | > 500 µM | 420 µM | 5 | > 500 µM | 58.2 µM | > 500 µM | > 500 µM | > 500 µM | 16.4 µM | > 500 µM | > 500 µM | 656 µM | 11.3 | selectivity ratio [11]: 41; selectivity ratio [12]: 13; selectivity ratio [21]: 39.9
C=C(C)[C@@H]1CC[C@]2(C(=O)O)CC[C@]3(C)[C@H](CC[C@@H]4[C@@]5(C)CC[C@@H](O)[C@](C)(CO)[C@@H]5CC[C@]43C)[C@@H]12 | 120 to 153 µM | 20.3 to 110 µM | 31.7 to 98.5 µM | 71.2 to 91.1 µM | 53.1 to 97.2 µM | 24.1 to 500 µM | > 500 µM | > 500 µM | 95.8 to 500 µM | 3 | > 500 µM | 57.8 to 500 µM | 48.9 to 500 µM | 169 to 500 µM | > 500 µM | 12.5 to 500 µM | 75.2 to 500 µM | > 500 µM | 95.5 to 500 µM | 1.6 | selectivity ratio [22]: 4.7; selectivity ratio [23]: 1.3; selectivity ratio [24]: 1.8; selectivity ratio [11]: 18.3; selectivity ratio [25]: 1.9; selectivity ratio [21]: 18.3; selectivity ratio [26]: 1.3
C=C(C)[C@@H]1CC[C@]2(C(=O)O)CC[C@]3(C)[C@H](CC[C@@H]4[C@@]5(C)CC[C@@H](O)C(C)(C)[C@@H]5CC[C@]43C)[C@@H]12 [EPIBETULINIC ACID] | 118 µM | 113 µM | 154 µM | > 500 µM | > 500 µM | > 500 µM | > 500 µM | 107 µM | > 500 µM | 0.7 | 91.8 µM | 117 µM | 91.6 µM | > 500 µM | > 500 µM | > 500 µM | > 500 µM | 117 µM | > 500 µM | 1 | selectivity ratio [27]: 0.9; selectivity ratio [22]: 0.9; selectivity ratio [28]: 1.3; selectivity ratio [25]: 1.2
CC1(C)CC[C@]2(C(=O)O)CC[C@]3(C)C(=CC[C@@H]4[C@@]5(C)CC[C@H](O)C(C)(C)[C@@H]5CC[C@]43C)[C@@H]2C1 [OLEANOLIC_ACID] | > 500 µM | 109 µM | > 500 µM | 106 µM | 65.6 µM | > 500 µM | > 500 µM | > 500 µM | > 500 µM | – | 204 µM | 110 µM | > 500 µM | 134 µM | 124 µM | > 500 µM | > 500 µM | > 500 µM | > 500 µM | – | –
C=C(C)[C@@H]1CC[C@]2(C)CC[C@]3(C)[C@H](CC[C@@H]4[C@@]5(C)CCC(=O)C(C)(C)[C@@H]5CC[C@]43C)[C@@H]12 [LUPENONE] | > 500 µM | > 500 µM | > 500 µM | > 500 µM | > 500 µM | > 500 µM | > 500 µM | > 500 µM | > 500 µM | – | > 500 µM | > 500 µM | > 500 µM | > 500 µM | > 500 µM | > 500 µM | > 500 µM | > 500 µM | > 500 µM | – | –

— ChEMBL document CHEMBL4130545, “Lupane-Type Triterpenes of Phoradendron vernicosum” (J Nat Prod, 2017)
